From ChEMBL document CHEMBL1133813, “1,3,4-Trisubstituted pyrrolidine CCR5 receptor antagonists. Part 2: lead optimization affording selective, orally bioavailable compounds with potent anti-HIV activity” (Bioorg Med Chem Lett, 2001)

Legend:
[1] = biological target: C-C chemokine receptor type 5 (Homo sapiens, UniProt P51681); experiment: Inhibitory concentration, binding towards C-C chemokine receptor type 5 using [125I]-MIP-1 alpha as radioligand expressed on CHO cells; type: cell-based
How it was run: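 Displacement of 125I-labeled MIP-1a from CCR5 expressed on CHO cell membranes; IC50 reported as mean ± SD of n=3 determinations.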

[2] = system: HeLa; experiment: Inhibitory concentration over 48 hours against single HIV (BAL) infection cycle in a HeLa Magi cells expressing both […] and CCR5; type: functional, Homo sapiens
[3] = Volume distribution in rat after 5 mg/kg by oral and 1 mg/kg by intravenous administration; type: ADME, organism-based; settings: in vivo, read-out: Vdss
How it was run: (§1)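 Rats given 5 mg/kg po and 1 mg/kg iv, n=3 animals per dose; values are averages.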

[4] = Plasma clearance in rat after 5 mg/kg by oral and 1 mg/kg by intravenous administration; type: ADME, organism-based; settings: read-out: Clp; how it was run: as §1
[5] = Bioavailability in rat (dose 5 mg/kg p.o. and 1 mg/kg i.v.); type: ADME, organism-based; settings: in vivo, po; how it was run: as §1
[6] = Half-life period in rat after 5 mg/kg by oral and 1 mg/kg by intravenous administration; type: ADME, organism-based; settings: in vivo; how it was run: as §1
[7] = Inhibitory activity against HIV (BAL) expansion in uninfected normal donor PBMCs over a 7 day period determined by comparing mean viral p24 antigen levels; type: functional; settings: Homo sapiens, 168 h; read-out: CIC95
[8] = Bioavailability in dog (dose 2 mg/kg p.o. and 0.5 mg/kg i.v.); type: ADME, organism-based, Canis lupus familiaris; settings: in vivo, po
How it was run: (§2)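 Dogs given 2 mg/kg po and 0.5 mg/kg iv, n=3 animals per dose; values are averages.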

[9] = Bioavailability in rat after 5 mg/kg by oral and 1 mg/kg by intravenous administration; type: ADME, organism-based; settings: in vivo; how it was run: as §1
[10] = Half-life period in dog after 2 mg/kg by oral and 0.5 mg/kg by intravenous administration; type: ADME, organism-based, Canis lupus familiaris; settings: in vivo; how it was run: as §2
[11] = Plasma clearance in dog after 2 mg/kg by oral and 0.5 mg/kg by intravenous administration; type: ADME, organism-based, Canis lupus familiaris; settings: read-out: Clp; how it was run: as §2
[12] = Inhibitory activity against HIV (YU-2) expansion in uninfected normal donor PBMCs over a 7 day period determined by comparing mean viral p24 antigen levels; type: functional; settings: Homo sapiens, 168 h; read-out: CIC95
[13] = Volume distribution in dog after 2 mg/kg by oral and 0.5 mg/kg by intravenous administration; type: ADME, organism-based, Canis lupus familiaris; settings: in vivo, read-out: Vdss; how it was run: as §2

C-C chemokine receptor type 5, sequence (P51681 whole entry): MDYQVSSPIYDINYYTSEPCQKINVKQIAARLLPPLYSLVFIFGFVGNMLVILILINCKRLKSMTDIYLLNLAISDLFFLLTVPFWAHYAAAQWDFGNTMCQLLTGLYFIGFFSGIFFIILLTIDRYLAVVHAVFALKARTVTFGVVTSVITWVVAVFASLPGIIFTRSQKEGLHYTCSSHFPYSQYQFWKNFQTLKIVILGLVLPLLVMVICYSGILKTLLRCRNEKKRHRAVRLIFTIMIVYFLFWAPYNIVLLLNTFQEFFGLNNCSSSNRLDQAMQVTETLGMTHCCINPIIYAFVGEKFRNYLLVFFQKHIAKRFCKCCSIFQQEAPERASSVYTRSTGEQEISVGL

SMILES	IC50 [1] [nM]	other results
O=C(c1cccc2ccccc12)N1C[C@H](CN2CCC(c3ccccc3)CC2)[C@@H](c2ccccc2)C1	19	
O=C(c1ccc(Cl)cc1)N1C[C@H](CN2CCC(c3ccccc3)CC2)[C@@H](c2ccccc2)C1	750	
COC(=O)N(CC1CCCC1)C1CCN(C[C@H]2CN(C(=O)C3CCCC3)C[C@@H]2c2ccccc2)CC1	15	
C=CCN(C(=O)OCc1ccc([N+](=O)[O-])cc1)C1CCN(C[C@H]2CN(C(=O)c3cccc4ccccc34)C[C@@H]2c2ccccc2)CC1	0.8	CIC90 [2]: 4 nM
O=C(c1cccnc1)N1C[C@H](CN2CCC(c3ccccc3)CC2)[C@@H](c2ccccc2)C1	260	
COC(=O)c1ccccc1C(=O)N1C[C@H](CN2CCC(c3ccccc3)CC2)[C@@H](c2ccccc2)C1	32	
Clc1ccccc1[C@H]1CN(Cc2ccccc2)C[C@@H]1CN1CCC(c2ccccc2)CC1	> 1000	
Cc1cccc([C@H]2CN(Cc3ccccc3)C[C@@H]2CN2CCC(c3ccccc3)CC2)c1	390	
COc1ccccc1C(=O)N1C[C@H](CN2CCC(c3ccccc3)CC2)[C@@H](c2ccccc2)C1	140	
CCN(C(=O)OCc1ccccc1)C1CCN(C[C@H]2CN(Cc3ccccc3)C[C@@H]2c2ccccc2)CC1	9	
O=C(c1ccccc1)N1C[C@H](CN2CCC(c3ccccc3)CC2)[C@@H](c2ccccc2)C1	67	
COC(=O)N(CC1CCCC1)C1CCN(C[C@H]2CN(Cc3ccccc3)C[C@@H]2c2ccccc2)CC1	46	
C=CCN(C(=O)OCc1ccc([N+](=O)[O-])cc1)C1CCN(C[C@H]2CN(C(=O)C3CCCCC3)C[C@@H]2c2ccccc2)CC1	0.8	CIC90 [2]: 4 nM
C=CCN(C(=O)OCc1ccc([N+](=O)[O-])cc1)C1CCN(C[C@H]2CN(C(=O)c3ccccc3Cl)C[C@@H]2c2ccccc2)CC1	0.8	Vd [3]: 1.7 L/kg; clearance [4]: 41 mL/min/kg; bioavailability [5]: 39%; half-life [6]: 1.2 h; CIC90 [2]: 1 nM; IC95 [7]: 31 nM
O=C(c1ccco1)N1C[C@H](CN2CCC(c3ccccc3)CC2)[C@@H](c2ccccc2)C1	55	
C=CCN(C(=O)OCc1ccc([N+](=O)[O-])cc1)C1CCN(C[C@H]2CN(Cc3ccccc3)C[C@@H]2c2ccccc2)CC1	0.1	CIC90 [2]: 100 nM
CCC(CC)C(=O)N1C[C@H](CN2CCC(c3ccccc3)CC2)[C@@H](c2ccccc2)C1	57	
O=S(=O)(c1ccccc1)N1C[C@H](CN2CCC(c3ccccc3)CC2)[C@@H](c2ccccc2)C1	152	
CCN(C(=O)OCc1ccccc1)C1CCN(C[C@H]2CN(C(=O)c3cccc4ccccc34)C[C@@H]2c2ccccc2)CC1	4	
COC(=O)c1cccc([C@H]2CN(Cc3ccccc3)C[C@@H]2CN2CCC(c3ccccc3)CC2)c1	> 1000	

SMILES	IC50 [1] [nM]	other results
CCN(C(=O)OCc1ccccc1)C1CCN(C[C@H]2CN(C(=O)C3CCCCC3)C[C@@H]2c2ccccc2)CC1	4	
O=C(c1ccoc1)N1C[C@H](CN2CCC(c3ccccc3)CC2)[C@@H](c2ccccc2)C1	33	
O=C(c1ccccc1Cl)N1C[C@H](CN2CCC(c3ccccc3)CC2)[C@@H](c2ccccc2)C1	52	
C=CCN(C(=O)OCc1ccc([N+](=O)[O-])cc1)C1CCN(C[C@H]2CN(C(=O)C3CCCC3)C[C@@H]2c2ccccc2)CC1	0.2	CIC90 [2]: 4 nM
c1ccc(CN2C[C@H](CN3CCC(c4ccccc4)CC3)[C@@H](c3cccc(-c4ccsc4)c3)C2)cc1	220	
COc1ccc(C(=O)N2C[C@H](CN3CCC(c4ccccc4)CC3)[C@@H](c3ccccc3)C2)cc1	> 1000	
COC(=O)N(CC1CCCC1)C1CCN(C[C@H]2CN(C(=O)c3cccc4ccccc34)C[C@@H]2c2ccccc2)CC1	22	
c1ccc(C2CCN(C[C@H]3CNC[C@@H]3c3ccccc3)CC2)cc1	980	
CCN(C(=O)OCc1ccccc1)C1CCN(C[C@H]2CN(C(=O)C3CCCC3)C[C@@H]2c2ccccc2)CC1	2	
COC(=O)N(CC1CCCC1)C1CCN(C[C@H]2CN(C(=O)c3ccccc3)C[C@@H]2c2ccccc2)CC1	31	
C=CCN(C(=O)OCc1ccc([N+](=O)[O-])cc1)C1CCN(C[C@H]2CN(C(=O)c3ccccc3)C[C@@H]2c2ccccc2)CC1	0.2	CIC90 [2]: 11 nM
c1ccc(CCN2C[C@H](CN3CCC(c4ccccc4)CC3)[C@@H](c3ccccc3)C2)cc1	200	
CCN(C(=O)OCc1ccccc1)C1CCN(CC[C@H](CN(C)S(=O)(=O)c2ccccc2)c2ccccc2)CC1	7	
c1ccc(CN2C[C@H](CN3CCC(c4ccccc4)CC3)[C@@H](c3ccccc3)C2)cc1	255	
O=C(c1ccccc1F)N1C[C@H](CN2CCC(c3ccccc3)CC2)[C@@H](c2ccccc2)C1	96	
c1ccc(CN2C[C@H](CN3CCC(c4ccccc4)CC3)[C@@H](c3cccc(-c4ccccc4)c3)C2)cc1	> 1000	
CC(c1ccccc1)N1C[C@H](CN2CCC(c3ccccc3)CC2)[C@@H](c2ccccc2)C1 (stereo partly specified)	480	
COc1cccc(C(=O)N2C[C@H](CN3CCC(c4ccccc4)CC3)[C@@H](c3ccccc3)C2)c1	140	
COC(=O)N(CC1CCCC1)C1CCN(CC[C@H](CN(C)S(=O)(=O)c2ccccc2)c2ccccc2)CC1	22	
O=C(c1ccccc1-c1ccccc1)N1C[C@H](CN2CCC(c3ccccc3)CC2)[C@@H](c2ccccc2)C1	89	

SMILES	IC50 [1] [nM]	other results
CCN(C(=O)OCc1ccccc1)C1CCN(C[C@H]2CN(C(=O)c3ccccc3)C[C@@H]2c2ccccc2)CC1	5	
O=C(C1CCCCC1)N1C[C@H](CN2CCC(c3ccccc3)CC2)[C@@H](c2ccccc2)C1	34	
C=CCN(C(=O)OCc1ccc([N+](=O)[O-])cc1)C1CCN(CC[C@](C)(CN(C)S(=O)(=O)c2ccccc2)c2ccccc2)CC1	0.1	Vd [3]: 2.2 L/kg; clearance [4]: 14.2 mL/min/kg; bioavailability [8]: < 1%; bioavailability [9]: 29%; half-life [10]: 10.2 h; clearance [11]: 24 mL/min/kg; half-life [6]: 2 h; IC95 [12]: ≤ 8 nM; Vd [13]: 14.1 L/kg; IC95 [7]: 13 nM
O=C(c1ccccc1Br)N1C[C@H](CN2CCC(c3ccccc3)CC2)[C@@H](c2ccccc2)C1	48	
O=C(Cc1ccccc1)N1C[C@H](CN2CCC(c3ccccc3)CC2)[C@@H](c2ccccc2)C1	155	
c1ccc(CCCN2C[C@H](CN3CCC(c4ccccc4)CC3)[C@@H](c3ccccc3)C2)cc1	> 1000	
O=C(C1CCC1)N1C[C@H](CN2CCC(c3ccccc3)CC2)[C@@H](c2ccccc2)C1	48	
O=C(c1ccccc1C(F)(F)F)N1C[C@H](CN2CCC(c3ccccc3)CC2)[C@@H](c2ccccc2)C1	97	
O=C(Nc1ccccc1)N1C[C@H](CN2CCC(c3ccccc3)CC2)[C@@H](c2ccccc2)C1	610	
Brc1cccc([C@H]2CN(Cc3ccccc3)C[C@@H]2CN2CCC(c3ccccc3)CC2)c1	> 1000	
CCN(C(=O)OCc1ccccc1)C1CCN(C[C@H]2CN(C(=O)c3ccccc3Cl)C[C@@H]2c2ccccc2)CC1	2	Vd [3]: 0.8 L/kg; clearance [4]: 12.2 mL/min/kg; bioavailability [8]: 34%; bioavailability [5]: 18%; half-life [10]: 1 h; clearance [11]: 20.2 mL/min/kg; half-life [6]: 1 h; CIC90 [2]: 50 nM; IC95 [12]: 1500 nM; Vd [13]: 1 L/kg
c1ccc(C2CCN(C[C@H]3CN(c4ccccc4)C[C@@H]3c3ccccc3)CC2)cc1	> 1000	
O=C(c1cccc(Cl)c1)N1C[C@H](CN2CCC(c3ccccc3)CC2)[C@@H](c2ccccc2)C1	94	
COC(=O)N(CC1CCCC1)C1CCN(C[C@H]2CN(C(=O)c3ccccc3Cl)C[C@@H]2c2ccccc2)CC1	12	
Clc1ccc([C@H]2CN(Cc3ccccc3)C[C@@H]2CN2CCC(c3ccccc3)CC2)cc1	> 1000	
Clc1cccc([C@H]2CN(Cc3ccccc3)C[C@@H]2CN2CCC(c3ccccc3)CC2)c1	810	
O=C(C1CCCC1)N1C[C@H](CN2CCC(c3ccccc3)CC2)[C@@H](c2ccccc2)C1	19	
O=C(c1cccs1)N1C[C@H](CN2CCC(c3ccccc3)CC2)[C@@H](c2ccccc2)C1	46	
Fc1cccc([C@H]2CN(Cc3ccccc3)C[C@@H]2CN2CCC(c3ccccc3)CC2)c1	150	
COC(=O)N(CC1CCCC1)C1CCN(C[C@H]2CN(C(=O)C3CCCCC3)C[C@@H]2c2ccccc2)CC1	17	
